# NPY1 pot ag: NPY-Y1 receptor potentiators or agonists, primary screen, cell-based; 220,000 compounds, 0.37% hits; activation, % at 3.6 µM; NPY-Y1 expressing cells, potentiator/agonist activation; Neuropeptide Y receptor type 1 (Homo sapiens), P25929; in the data active means activation above about 33%, passing the limit was not always enough;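 further: cells stimulated with NPY at EC10 then isoproterenol at EC100; 0% = low agonist plus stimulus and 100% = saturating agonist plus stimulus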
# Target sequence (P25929 whole entry, looked up): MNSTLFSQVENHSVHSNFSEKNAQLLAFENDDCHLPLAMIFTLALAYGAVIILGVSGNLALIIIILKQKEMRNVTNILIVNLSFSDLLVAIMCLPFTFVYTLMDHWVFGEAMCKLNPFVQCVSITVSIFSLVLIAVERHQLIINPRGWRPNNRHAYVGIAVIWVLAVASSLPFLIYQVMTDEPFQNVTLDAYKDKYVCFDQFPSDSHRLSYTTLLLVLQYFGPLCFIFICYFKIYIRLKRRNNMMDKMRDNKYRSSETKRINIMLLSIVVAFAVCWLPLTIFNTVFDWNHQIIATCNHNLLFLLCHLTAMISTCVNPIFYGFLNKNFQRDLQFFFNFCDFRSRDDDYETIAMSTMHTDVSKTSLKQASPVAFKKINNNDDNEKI
# NPY-Y1 antag: NPY-Y1 receptor antagonists, primary screen, cell-based; Neuropeptide Y receptor type 1 (Homo sapiens), P25929; HEK293-CNG Y1 cells, membrane potential fluorescence; NPY at EC95, then isoproterenol; inhibition, % at 3.6 µM; 200,000 compounds, 1% hits; AID 1040, 2008;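 active means inhibition above the campaign mean inhibition of all tested compounds plus 3 SD, cut at about 20% in these data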;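 further: 0% = DMSO wells given NPY plus isoproterenol and 100% = isoproterenol alone without NPY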
#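 Test system: HEK293 cells co-expressing NPY Y1 receptor and cyclic-nucleotide gated channel; Also added: NPY (25 nM), isoproterenol (1 µM), Ro 20-1724 (25 µM); Compound dosing: one concentration, 3.6 µM, in 0.4% DMSO; Timing: dye 3 h, compound 60 min room temperature, stimulation 45 min; Technique: Membrane-potential fluorescent dye readout.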
# NPY Y2 blocker: NPY-Y2 receptor antagonists, primary screen, cell-based | inhibition, % at 2.7 µM | 140,000 compounds, 0.99% hits | NPY-Y2 expressing cells, antagonist mode | Neuropeptide Y receptor type 2 (Homo sapiens), P49146; in the data active means inhibition above about 17%;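 further: 0% = vehicle with agonist challenge and 100% = reference antagonist with challenge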
# NPY-Y2 PAM-ag: NPY-Y2 potentiators or agonists, primary screen, cell-based. cells expressing NPY-Y2, potentiator/agonist read-out. activation, % at 3.6 µM. 220,000 compounds, 0.45% hits. AID 1359, 2008; in the data active means activation above about 27%;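 further: cells stimulated with NPY near EC25 plus isoproterenol at EC100; 0% = vehicle plus submaximal agonist and 100% = vehicle plus saturating agonist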
# NPY1 antag ctr: NPY-Y1 receptor antagonists, selectivity check, counter-screen for NPY-Y2 antagonist project, cell-based. shares compounds with NPY Y2 blocker. cell-based NPY-Y1 antagonism counterscreen. inhibition, % at 3.6 µM. 710 compounds, 19% hits; in the data active means inhibition above about 20%;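 further: cells challenged with NPY then isoproterenol with cAMP sensed through a CNG channel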
# NPY2 antag conf: NPY-Y2 receptor antagonists, retest of hits, confirmation, HEK293-CNG cells, membrane potential fluorescence, triplicate. AID 1257, 2008. HEK293 NPY-Y2 CNG channel. 710 compounds, 32% hits. shares compounds with NPY Y2 blocker. inhibition, % at 2.8 µM;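 active means mean inhibition of triplicate wells above the hit cutoff set in the primary screen, cut at about 17% in these data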;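 further: 0% = DMSO with NPY challenge and 100% = BIIE0246 high control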
# * marks the source's active call; other numbers are inactive results; · = no result given. Rows were chosen to be rich in hits. Some 1.9% of all compounds tested hit in one or more screens of this group.
SMILES,NPY1 pot ag,NPY-Y1 antag,NPY Y2 blocker,NPY-Y2 PAM-ag,NPY1 antag ctr,NPY2 antag conf
N=c1n(Cc2ccccc2)c2ccccc2n1Cc1ccccc1,-1,17,23*,30,13,13
CC(C)NCC(O)COc1ccc2c(c1)CCC2 (stereo not given),105*,-12,3,96*,·,·
COc1ccc2c(c1)CCc1c(C(=O)N(C)c3ccccc3)noc1-2,-25,6,·,-11,·,·
Cc1cc(Oc2ccc(N)cn2)cc(C)c1Cl,16,·,·,-1,·,·
Cc1ccc(C(NC(=O)NC(C)c2ccccc2)C(Cl)(Cl)Cl)cc1F (stereo not given),9,4,-1,1,·,·
CCOC(=O)CSc1ncc(OC)c(Sc2ccc(Cl)cc2)n1,-34,14,21*,-19,4,9
O=C(Cc1ccc(Cl)cc1)Nc1ccccc1N1CCOCC1,-13,3,-1,-4,·,·
O=C(/C=C/c1cccc2ccccc12)NCCC1=CCCCC1,-50,32*,22*,-21,·,·
OCCNCc1cc(Br)ccc1OCc1ccccc1Cl,-68,5,22*,-25,10,16
Cc1cc2c(c(Sc3ccccc3)n1)C(=O)OC2,13,0,22*,5,-2,0
CCn1c(/C=C/Nc2ccccc2)[n+](CC)c2cc(Cl)c(Cl)cc21,0,8,35*,4,13,15
COc1ccc(C2=Nc3ccc(C)cc3C(c3ccccc3)N2CC(=O)NN)cc1 (stereo not given),5,7,·,-2,·,·
CC(C)NC(=O)C1CCN(C(=O)c2cc3sccc3n2Cc2ccc(F)cc2)CC1,29,-7,0,17,·,·
O=C(CSc1cccc2cccc(Cl)c12)OCC(=O)N1CCN(C(=O)c2ccco2)CC1,-18,12,19*,-22,15,12
CCn1c(SCC(=O)N/N=C/c2ccc(C)o2)nnc1-c1ccc(C(C)(C)C)cc1,-5,0,5,-3,·,·
CC(/C=C1\SC(=S)N(NC(=O)c2ccc(C)cc2)C1=O)=C\c1ccccc1,-11,13,19*,-18,17,20*
Clc1ccc(-c2cc(CSc3cccc(Cl)c3)on2)cc1,-67,20,17*,-32,10,16
O=C(NC(=S)NCC1CCCO1)C(c1ccccc1)c1ccccc1 (stereo not given),-5,8,4,-3,·,·
CCN(CC)C(=O)CSc1nc(N)c(C#N)c(-c2cccs2)c1C#N,-19,-6,2,-4,·,·
COc1ccc(-c2cc(C(F)(F)F)nc(NCc3ccco3)n2)cc1OC,-3,9,18*,-17,15,13
CCOc1ccc(N(CC(=O)NC2CCCC(C)C2C)S(=O)(=O)c2c(C)noc2C)cc1 (stereo not given),-7,7,20*,14,4,6
Cc1ccc(-n2c(C)cc(/C=N/NC(=O)Cn3c4ccccc4c(=O)c4ccccc43)c2C)cc1,61*,-5,1,56*,·,·
O=C(COc1ccc(-c2ccccc2)cc1)N1CCN(C(=O)c2cccs2)CC1,1,-2,·,-2,·,·
COc1cc([N+](=O)[O-])ccc1NC(=O)CCCOc1ccccc1,-33,7,22*,-28,7,10
CN(C)CC1CCCCC1OC(=O)c1ccc(Br)cc1 (stereo not given),-11,14,·,-9,·,·
CCCCOc1ccc(/C=C/C2=CC(C)(C)NC(=S)N2)cc1OCC,6,3,·,14,·,·
Cc1ccc(O)c(C2=NCCNC(C(F)(F)F)=C2)c1,20,-2,1,1,·,·
COc1ccc(OC)c(-c2cc(C(=O)N3CCCc4ccccc43)no2)c1,-33,19,17*,-31,10,5
CCOC(=O)C1CCN(C(=O)c2ccccc2NS(=O)(=O)c2ccc(F)c(F)c2)CC1,-13,-1,3,4,·,·

# Screening data as filed in PubChem BioAssay.
